Bioassay records as filed in PubChem.
Compounds with a hit are over-represented: about 1.7% of the library has one in this group of screens.
Neddylation inh = blocks human cullin neddylation; P61081+Q13564; 360,000 tested, 0.58% active; inhibition, % at 25 µM; TR-FRET cullin neddylation, biochemical; in the data active means inhibition above about 36%
Arr AP2 block = human beta-arrestin and AP2 interaction inhibition; 340,000 tested, 0.31% active; inhibition, % at 10 µM; AID 504490; FITC-arrestin peptide / GST-AP2 beads, flow cytometry; AP2 beta2 appendage carries R879A mutation;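 active means inhibition above a set limit, near 3 SD of compounds lacking own fluorescence, cut at about 54% in these data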
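Assay system: GST-AP2 R879A bound to glutathione beads, E. coli-expressed; Medium: PBS with 0.05% Tween 20 and 0.1% BSA; Also added: fluorescein-tagged arrestin peptide at 50 nM final; Timing: 12 min plus 1 h, RT; Measured by: flow cytometry, FL1 (488/535 nm); Evaluation: percent drop in bead-associated FITC signal.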
Efflux pump inh = antifungal efflux pump inhibition, Nile Red retention; AID 485275; 330,000 tested, 0.44% active; S. cerevisiae Candida pump triplex; inhibition, % at 10 µM;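 active means plate passing quality check with inhibition over a set limit, or well fluorescence over plate mean plus 4 SD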;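 further: Nile Red retained in pooled yeast measured as flow cytometry median fluorescence; higher means more Nile Red kept so more efflux inhibition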
DSG3 Ab inh = human desmoglein-3 autoantibody binding inhibition; P32926; DSG3-coupled beads, scFv-anti-DSG3-GFP binding, flow cytometry; active compounds read low; binding (percent of control), % at 10 µM; 310,000 tested, 0.48% active; AID 588358;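 active means binding more than 3 SD below its plate's average and above zero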;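 further: hits lower antibody fragment binding to DSG3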
Target sequence (P32926 whole entry, looked up, the tested form may be a part): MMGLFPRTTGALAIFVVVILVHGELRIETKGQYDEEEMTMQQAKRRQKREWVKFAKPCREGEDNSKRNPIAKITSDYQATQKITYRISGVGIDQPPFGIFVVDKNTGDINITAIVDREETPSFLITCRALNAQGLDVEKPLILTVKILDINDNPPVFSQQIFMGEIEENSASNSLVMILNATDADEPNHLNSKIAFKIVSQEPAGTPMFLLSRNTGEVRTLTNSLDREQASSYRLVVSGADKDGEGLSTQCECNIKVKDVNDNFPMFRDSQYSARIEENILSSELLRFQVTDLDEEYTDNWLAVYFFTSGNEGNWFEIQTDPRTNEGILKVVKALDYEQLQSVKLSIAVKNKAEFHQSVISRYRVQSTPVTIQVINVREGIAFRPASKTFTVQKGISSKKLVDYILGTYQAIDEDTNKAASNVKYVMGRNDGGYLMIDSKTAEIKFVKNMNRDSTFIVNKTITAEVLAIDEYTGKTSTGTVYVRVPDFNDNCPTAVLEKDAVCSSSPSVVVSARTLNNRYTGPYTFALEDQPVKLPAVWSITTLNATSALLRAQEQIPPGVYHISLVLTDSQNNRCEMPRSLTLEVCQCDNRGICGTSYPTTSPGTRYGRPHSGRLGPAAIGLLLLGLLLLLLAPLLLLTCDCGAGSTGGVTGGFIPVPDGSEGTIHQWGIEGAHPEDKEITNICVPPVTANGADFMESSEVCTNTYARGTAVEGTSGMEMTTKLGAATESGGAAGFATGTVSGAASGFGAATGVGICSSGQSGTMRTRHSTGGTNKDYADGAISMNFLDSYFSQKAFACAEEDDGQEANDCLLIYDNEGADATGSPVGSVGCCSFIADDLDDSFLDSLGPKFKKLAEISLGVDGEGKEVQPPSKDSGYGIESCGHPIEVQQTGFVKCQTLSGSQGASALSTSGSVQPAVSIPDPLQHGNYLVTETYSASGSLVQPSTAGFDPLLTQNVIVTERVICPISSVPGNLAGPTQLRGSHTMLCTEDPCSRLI
Hits are given with their value; i = inactive; nt = no result given; ! = a repeat was not active.

SMILES	Neddylation inh	Arr AP2 block	Efflux pump inh	DSG3 Ab inh
C/C(=N\Nc1ccc(S(N)(=O)=O)cc1[N+](=O)[O-])c1ccccc1O	i	i	i	72
O=c1c2ccccc2sn1-c1ccc(S(=O)(=O)N2CCCC2)cc1	i	i	i	62
Cc1ccn2c(NC3CCCC3)c(-c3ccccn3)nc2c1	38	i	i	i
C=CCNC(=S)N/N=C/c1ccc(N(CC)Cc2ccccc2)cc1	56.3	i	i	i
CCCCSc1nnc(-c2ccc(NC(=O)CCc3ccccc3)cc2)n1C	i	i	i	-28
Nc1ccc(C(=O)N/N=C\C=C\c2ccc([N+](=O)[O-])cc2)cc1	i	i	i	44
C[C@H](CO)N1C[C@H](C)[C@@H](CN(C)C(=O)Nc2ccc3c(c2)OCO3)Oc2c(NC(=O)Cc3ccccc3)cccc2C1=O	i	i	i	i
Cc1ccc2[nH]ccc(=O)c2c1	i	i	i	i
CCOC(=O)Cc1cc(=O)n2[nH]c(C)c(-c3ccc(OC)cc3)c2n1	41.7	i	i	i
O=C(Nc1cccc(NC(=O)c2ccc([N+](=O)[O-])o2)c1)c1ccco1	i	i	i	53
N#Cc1cc(Sc2ccccn2)c(Sc2ccccn2)cc1C#N	i	i	i	73
C=CCN(CC=C)Cc1cc(=O)oc2cc(C)cc(C)c12	i	nt	nt	nt
COC(=O)C1(C)NCCc2c1[nH]c1ccccc21 (centres undefined)	i	i	i	i
Cc1ccccc1NC(=O)c1cc2ccccc2o1	i	i	i	i
O=S(=O)(c1cccs1)N1CN(Cc2ccc(Cl)cc2)c2nc3ccccc3nc21	i	i	i	i
O=C1CSC(=S)N1Cc1ccccc1	i	nt	nt	i
CCOc1ccc(NC(=O)CCC(=O)NNC(=O)COc2ccc(C)cc2)cc1	i	i	i	84
Cc1ccc2nc(Nc3nc(C)cc(-c4ccccc4)n3)[nH]c(=O)c2c1	i	i	i	i
O=C(CNC(=O)c1ccccc1)OC(C(=O)O)c1ccc(F)cc1 (centres undefined)	i	nt	nt	i
CSc1ccccc1NC(=O)COC(=O)CCc1ccccc1	i	i	i	i
Nc1ccc2nc(SCC(=O)c3ccccc3)sc2c1	i	i	i	92
CC#CC[N+](C)(C)CCCCCCCCCCCC	i	i	i	i
O=C(NCCc1ccccc1)c1cc(S(=O)(=O)N2CCOCC2)ccc1F	i	i	i	nt
Nc1cccc(C(=O)c2ccccc2C(=O)O)c1	i	i	nt	78
O=C(Nc1nc(-c2cccnc2)cs1)c1ccc([N+](=O)[O-])cc1	i	i	i	29
SMILES	Neddylation inh	Arr AP2 block	Efflux pump inh	DSG3 Ab inh
CC(=O)Nc1ccc(NC(=O)COC(=O)/C=C/c2ccc3c(c2)OCO3)cc1	nt	i	i	nt
CNc1cccnc1C=NNC(N)=S	47	i	nt	i
O=S(=O)(c1cccs1)N1CN(Cc2ccco2)c2nc3ccccc3nc21	i	i	0.7	i
COCc1cc(C)nc2sc(C(=O)OC)c(N)c12	42.9	i	i	nt
Nc1ccccc1C(=O)NNC(=O)C(=O)/C=C(\O)c1ccccc1	47	i	i	i
CN(C)C(CNC(=O)C1CCN(S(=O)(=O)c2cccc(Cl)c2Cl)CC1)c1ccccc1 (centres undefined)	i	i	i	i
CCC1CCCN1Cn1cnc2c([nH]c3ccc(OC)cc32)c1=O (centres undefined)	nt	i	i	i
COc1cccc(-c2cc3nc(C)cc(N4CCN(C(=O)c5ccoc5)CC4)n3n2)c1	46.9	nt	nt	nt
Cc1onc(-c2c(F)cccc2Cl)c1C(=O)c1ccc(F)cc1	i	i	i	64
COc1ccc(-c2cc(C(=O)NCCc3ccccc3)no2)cc1OC	i	i	i	75
COc1ccc(Cl)cc1-c1nc(SCC(=O)NCCN2C(=O)CSC2=O)n[nH]1	i	i	i	i
COc1ccc2nc(NC(=S)NC(=O)c3ccco3)sc2c1	i	i	i	i
O=C(COC(=O)CN1C(=O)c2ccccc2C1=O)Nc1ccccc1C(F)(F)F	i	nt	nt	84
CC(=O)Nc1ccc(C(=O)COC(=O)CCc2ccccc2)c(F)c1	i	i	i	nt
O=C(O)c1cc(-c2ccc(/C=c3\sc4nc5ccc(Br)cc5n4c3=O)o2)ccc1Cl	nt	nt	1.6	nt
CCCCc1cc(=O)oc2cc(C)cc(OCC(=O)Nc3ccccn3)c12	nt	i	i	3.8
OC(c1ccccc1)C(O)c1ccccc1 (centres undefined)	i	i	i	91
Cc1ccc(C(=O)N(C)CC(=O)Nc2ccc(F)c(F)c2F)o1	i	i	i	i
Cc1cccn2c(=O)c3cc(C(=O)N4c5ccccc5CC4C)n(C)c3nc12 (centres undefined)	nt	i	i	i
COc1cc2cc(Oc3ccc4ccc(=O)oc4c3)c(=O)oc2cc1OC(=O)C=C(C)C	nt	nt	i	nt
c1ccc(-n2nnnc2-c2cnc(-c3cccnc3)nc2-c2cccs2)cc1	i	i	i	i
CC(C)c1ccc(NC(=O)C2(C)Cc3c(-c4ccc5c(c4)OCO5)ccnc3O2)cc1 (centres undefined)	i	nt	nt	nt
COCc1cc(C)nc2sc(C(=O)Nc3ccccc3C)c(N)c12	42.8	i	i	i
Cc1[nH]c2ccccc2c1/C=N/Nc1nc2ccccc2[nH]1	53	i	i	i
CCS(=O)(=O)N1CCN(S(=O)(=O)c2ccc3c(c2)OCCO3)CC1	i	i	i	i
SMILES	Neddylation inh	Arr AP2 block	Efflux pump inh	DSG3 Ab inh
N#Cc1ccsc1NC(=O)COC(=O)c1ccc2ccccc2c1	i	i	i	63
Cc1cccn2c(=O)c3cc(C(=O)N4CC(C)CC(C)C4)sc3nc12 (centres undefined)	nt	i	i	nt
Cc1nc(NC(=O)/C=C/c2ccccc2)sc1C(=O)Nc1ccccc1Cl	nt	i	i	78
Cc1cccc(C(=O)OCC(=O)N2CCN(C(=O)c3ccco3)CC2)c1O	i	i	i	i
Cc1nc(SCc2nc3c([N+](=O)[O-])cccc3[nH]2)c2oc3ccccc3c2n1	i	i	i	32
CCNC(=S)N(CCc1ccccc1C)Cc1cc2cc(OC)c(OC)cc2[nH]c1=O	i	i	i	nt
COc1ccc(C(C)=O)cc1COC(=O)c1cc(C)nc2ccccc12	i	i	i	61
O=C(CSc1nc2ccccc2c(=O)n1-c1ccc(F)cc1)Nc1ccc(N2CCOCC2)cc1	i	i	i	i
Cc1csc(C(=O)O)c1NC(=O)c1ccc(F)cc1	i	i	i	i
Cc1cc(C)n(CC(=O)NNC(=O)c2ccc(NC(=O)CC#N)cc2)n1	i	i	i	i
Cc1ccccc1CSc1nnc(-c2cnccn2)n1C	i	i	i	i
CCOC(=O)N1CCN(C(=O)CCn2c(=S)[nH]c3ccsc3c2=O)CC1	i	i	i	i
COC(=O)c1ccccc1NC(=O)CSc1nc(N)cc(=O)[nH]1	i	i	i	56
